Measured values published in ChEMBL document CHEMBL4145560, “Conformationally Constrained Cinnolinone Nucleoside Analogues as Siderophore Biosynthesis Inhibitors for Tuberculosis” (ACS Med Chem Lett, 2018).
Activity calls are given as the source filed them. No cut-off for these calls is given here.

Tests used:
[1] = biological target: T1, Salicyl-AMP ligase / salicyl-S-ArCP synthetase (Mycobacterium tuberculosis, UniProt P71716); assay: Inhibition of Mycobacterium tuberculosis recombinant salicylate ligase MbtA expressed in Escherichia coli using salicylic acid as substrate after 20 mins by [32P]PPi-ATP exchange based scintillation counting analysis; details: read-out: Ki(app)
T1 sequence (P71716 whole entry): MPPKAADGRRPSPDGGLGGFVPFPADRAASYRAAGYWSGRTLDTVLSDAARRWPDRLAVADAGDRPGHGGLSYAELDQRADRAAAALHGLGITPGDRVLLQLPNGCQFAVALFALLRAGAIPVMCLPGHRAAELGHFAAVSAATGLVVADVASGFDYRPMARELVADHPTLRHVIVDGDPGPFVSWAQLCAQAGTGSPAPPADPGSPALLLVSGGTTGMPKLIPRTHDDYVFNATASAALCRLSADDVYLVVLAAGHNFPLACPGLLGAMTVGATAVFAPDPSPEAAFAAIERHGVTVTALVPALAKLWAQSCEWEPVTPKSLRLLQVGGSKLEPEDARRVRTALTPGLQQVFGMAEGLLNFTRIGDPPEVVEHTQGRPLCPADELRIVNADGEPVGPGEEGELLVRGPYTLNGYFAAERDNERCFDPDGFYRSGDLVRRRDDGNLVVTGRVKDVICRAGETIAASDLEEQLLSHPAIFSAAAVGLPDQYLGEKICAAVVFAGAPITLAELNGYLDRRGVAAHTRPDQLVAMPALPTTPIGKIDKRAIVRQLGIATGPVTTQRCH
How it was run: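 Recombinant MbtA (7 nM) in a [32P]PPi-ATP exchange assay under initial-velocity conditions at pH 8.0. Substrates were 10 mM ATP, 250 μM salicylic acid and 1 mM PPi. Concentration–response data were fitted to the Morrison tight-binding equation to give apparent Ki.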

[2] = test system: Mycobacterium tuberculosis; assay: Antimycobacterial activity against Mycobacterium tuberculosis H37Rv in glycerol alanine salts medium without ferric ammonium citrate at pH 6.6 after 10 to 14 days by broth microdilution method; type: functional
How it was run: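 M. tuberculosis H37Rv grown in glycerol-alanine-salts medium at pH 6.6, with no ferric ammonium citrate or other added iron. MIC taken as the concentration inhibiting 99% of growth.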

[3] = Cytotoxicity against human HepG2 cells assessed as reduction in cell viability; type: cell-based
How it was run: (§1)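 Viability of mammalian Vero and HepG2 cell lines tested up to a highest concentration of 200 μM.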

[4] = Cytotoxicity against African green monkey Vero cells assessed as reduction in cell viability; type: cell-based; details: chlorocebus sabaeus; how it was run: as §1
[5] = test system: Mycobacterium tuberculosis; assay: Antimycobacterial activity against Mycobacterium tuberculosis H37Rv in glycerol alanine salts medium without ferric ammonium citrate at pH 6.6 after 10 to 14 days in presence of 12.5 uM salicylate by broth microdilution method; type: functional
How it was run: (§2)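 MIC against M. tuberculosis in iron-deficient GAST medium supplemented with salicylate at 0, 0.2, 0.78, 3.1 or 12.5 μM. Salicylate was added to the growth medium to test antagonism of whole-cell activity.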

[6] = test system: Mycobacterium tuberculosis; assay: Antimycobacterial activity against wild type Mycobacterium tuberculosis in iron-free GAST medium at 0.04 to 10 uM after 8 days by two fold serial dilution method; type: functional, organism-based
[7] = AUC (0 to 8 hrs) in Sprague-Dawley rat at 25 mg/kg, po administered as single dose via gavage by LC-MS/MS method; type: ADME, organism-based; design: time < 8 hr, dose 25 mg/kg, route oral; details: in vivo
How it was run: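 Female Sprague–Dawley rats (n = 3), single oral dose 25 mg/kg. Plasma levels at time points measured by LC–MS/MS. AUC over 0–8 h, reported as mean ± SD.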

[8] = AUC (0 to 8 hrs) in Sprague-Dawley rat at 2.5 mg/kg, iv administered as single dose via bolus injection by LC-MS/MS method; type: ADME, organism-based; design: time < 8 hr, dose 2.5 mg/kg, route intravenous; details: in vivo
How it was run: (§3)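 Female Sprague–Dawley rats (n = 3), single i.v. dose 2.5 mg/kg. Plasma concentrations at several time points by LC–MS/MS. AUC taken over 0–8 h. Clearance, volume of distribution and half-life derived from the i.v. curve, with elimination monoexponential. Reported as mean ± SD.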

[9] = Volume of distribution at steady state in Sprague-Dawley rat at 2.5 mg/kg, iv administered as single dose via bolus injection by LC-MS/MS method; type: ADME, organism-based; details: in vivo, read-out: Vdss; how it was run: as §3
[10] = Clearance in Sprague-Dawley rat at 2.5 mg/kg, iv administered as single dose via bolus injection by LC-MS/MS method; type: ADME, organism-based; details: in vivo; how it was run: as §3
[11] = Elimination half life in Sprague-Dawley rat at 2.5 mg/kg, iv administered as single dose via bolus injection by LC-MS/MS method; type: ADME, organism-based; details: in vivo, read-out: beta t1/2; how it was run: as §3
[12] = Oral bioavailability in Sprague-Dawley rat at 25 mg/kg administered as single dose via gavage by LC-MS/MS method; type: ADME, organism-based; details: in vivo
How it was run: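 Oral bioavailability (F) in female Sprague–Dawley rats (n = 3), calculated by comparing AUC0–8h after a single 25 mg/kg p.o. dose with AUC0–8h after a 2.5 mg/kg i.v. dose. Plasma levels measured by LC–MS/MS.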

[13] = test system: Mycobacterium tuberculosis; assay: Antimycobacterial activity against Mycobacterium tuberculosis H37Rv in glycerol alanine salts medium without ferric ammonium citrate at pH 6.6 after 10 to 14 days in presence of 0.2 to 3.1 uM salicylate by broth microdilution method; type: functional, organism-based; how it was run: as §2
[14] = biological target: T2, Salicyl-AMP ligase / salicyl-S-ArCP synthetase (Mycobacterium tuberculosis) (UniProt P71716); assay: Inhibition of salicylate ligase MbtA in Mycobacterium tuberculosis H37Rv in iron-free GAST medium assessed as reduction in cell-wall associated lipophilic mycobactin-T production at pH 7.4 at 5 times MIC after 27 hrs by LC-MS/MS method relative to control
T2 sequence (whole entry): T1 sequence (P71716 whole entry)
How it was run: (§4)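 M. tuberculosis grown in iron-deficient GAST medium from an initial OD650 of 0.2, with or without inhibitor at 5 × MIC, for 27 and 70 h. Mycobactin-T (cell-wall associated) and carboxymycobactin (secreted plus cell-wall associated) quantified by LC–MS/MS in MRM mode against synthetic standards. Values normalized to cell density.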

[15] = biological target: T2, Salicyl-AMP ligase / salicyl-S-ArCP synthetase (Mycobacterium tuberculosis); assay: Inhibition of salicylate ligase MbtA in Mycobacterium tuberculosis H37Rv in iron-free GAST medium assessed as reduction in cell-wall associated lipophilic mycobactin-T production at pH 7.4 at 5 times MIC after 70 hrs by LC-MS/MS method relative to control; how it was run: as §4
[16] = biological target: T2, Salicyl-AMP ligase / salicyl-S-ArCP synthetase (Mycobacterium tuberculosis); assay: Inhibition of salicylate ligase MbtA in Mycobacterium tuberculosis H37Rv in iron-free GAST medium assessed as reduction in water-soluble carboxymycobactin production at pH 7.4 at 5 times MIC after 27 to 70 hrs by LC-MS/MS method relative to control; how it was run: as §4

SMILES: Nc1ncnc2c1ncn2[C@@H]1O[C@H](CNS(=O)(=O)c2noc3ccccc3c2=O)[C@@H](O)[C@H]1O
- Ki [1]: > 50 µM
- MIC99 [2]: > 50 µM
- CC50 [3]: > 200 µM
- CC50 [4]: > 200 µM

SMILES: Nc1ncnc2c1ncn2[C@@H]1O[C@H](COS(=O)(=O)NC(=O)c2ccccc2O)[C@@H](O)[C@H]1O
- MIC [5]: ≥ 50 µM
- Activity [6]: Active
- AUC(0-t) at 8 h [7]: 1100 ng·h/mL
- AUC(0-t) at 8 h [8]: 8650 ng·h/mL
- Vd [9]: 0.079 L/kg
- clearance [10]: 4.9 mL/min/kg
- half-life [11]: 11 min
- bioavailability [12]: < 1%

SMILES: Nc1ncnc2c1ncn2[C@@H]1O[C@H](CNS(=O)(=O)c2n[nH]c3cc(F)c(F)cc3c2=O)[C@@H](O)[C@H]1O
- Ki [1]: 0.014 µM
- MIC99 [2]: 3.1 µM
- CC50 [3]: > 200 µM
- CC50 [4]: > 200 µM
- Activity [13]: inactive
- MIC [5]: ≥ 50 µM

SMILES: Nc1ncnc2c1ncn2[C@@H]1O[C@H](CNS(=O)(=O)c2n[nH]c3ccccc3c2=O)[C@@H](O)[C@H]1O
- Ki [1]: 0.0144 µM
- MIC99 [2]: 4.7 µM
- CC50 [3]: > 200 µM
- CC50 [4]: > 200 µM
- Activity [13]: inactive
- MIC [5]: ≥ 50 µM

SMILES: CCN(CC)CC.Nc1ncnc2c1ncn2[C@@H]1O[C@H](CNS(=O)(=O)c2n[nH]c3cc(F)ccc3c2=O)[C@@H](O)[C@H]1O
- Ki [1]: 0.0116 µM
- MIC99 [2]: 2.3 µM
- CC50 [3]: > 200 µM
- CC50 [4]: > 200 µM
- Activity [13]: inactive
- MIC [5]: ≥ 50 µM
- fold change (FC) [14]: > 2
- fold change (FC) [15]: 5
- fold change (FC) [16]: 1.5
- AUC(0-t) at 8 h [7]: 967 ng·h/mL
- AUC(0-t) at 8 h [8]: 4630 ng·h/mL
- Vd [9]: 0.57 L/kg
- clearance [10]: 8.9 mL/min/kg
- half-life [11]: 40 min
- bioavailability [12]: 2.1%

SMILES: Nc1ncnc2c1ncn2[C@@H]1O[C@H](CNS(=O)(=O)c2c[nH]c3ccccc3c2=O)[C@@H](O)[C@H]1O
- Ki [1]: 0.12 µM
- MIC99 [2]: > 50 µM
- CC50 [3]: > 200 µM
- CC50 [4]: > 200 µM

SMILES: Nc1ncnc2c1ncn2[C@@H]1O[C@H](CNS(=O)(=O)c2n[nH]c3ccc(F)cc3c2=O)[C@@H](O)[C@H]1O
- Ki [1]: 0.0209 µM
- MIC99 [2]: 4.7 µM
- CC50 [3]: > 200 µM
- CC50 [4]: > 200 µM
- Activity [13]: inactive
- MIC [5]: ≥ 50 µM
